“And” between values parts separate entries of the source, which are not always exact repeats. Equal entries are not always repeated.
Tests used:
CH1 [1] = assay: In vitro antitumor activity against CH1 cell line.; type: functional, cell-based, Homo sapiens
Method in brief: (§1)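 Human ovarian carcinoma monolayers were grown in DMEM with 10% FCS, insulin and hydrocortisone under 10% CO2. Cells were seeded at 5 × 10^3–1 × 10^4 per well and left to attach overnight. Drugs were freshly dissolved in 0.9% saline (1 mM or 500 μM stocks) and added to quadruplicate wells for 96 h. Cell mass was read by SRB staining. IC50 values are means of at least two experiments.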

41M [2] = assay: In vitro antitumor activity against 41McisR cell line.; type: functional, cell-based, Homo sapiens; method in brief: as §1
[3] = In vivo antitumor activity by i.p. administration against murine ADJ/PC6 (sc) plasmacytoma.; type: ADME, organism-based; settings: mouse, ip
A2780 [4] = assay: In vitro antitumor activity against A2780cisR cell line.; type: functional, cell-based, Homo sapiens; method in brief: as §1
41M [5] = assay: In vitro antitumor activity against 41M cell line.; type: functional, cell-based, Homo sapiens; method in brief: as §1
SK-OV-3 = assay: In vitro antitumor activity against SK-OV-3 cell line.; type: functional, cell-based, Homo sapiens; method in brief: as §1
CH1 [6] = assay: In vitro antitumor activity against CH1cisR cell line.; type: functional, cell-based, Homo sapiens; method in brief: as §1
A2780 [7] = assay: In vitro antitumor activity against A2780 cell line.; type: functional, cell-based, Homo sapiens; method in brief: as §1
A2780 [8] = assay: Resistant factor determined between IC50 of resistant line to that of parental A2780 cell line; type: functional, cell-based; settings: Homo sapiens
Method in brief: (§2)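 Resistance factor is the IC50 in the cisplatin-resistant subline divided by the IC50 in its parent line. IC50s came from a 96 h SRB cytotoxicity assay run in quadruplicate wells.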

41M [9] = assay: Resistant factor was determined between IC50 of cisplatin-resistant human tumor cell lines to that of […] cell line; type: functional, cell-based; method in brief: as §2
Mus musculus [10] = assay: In Vivo Antitumor activity by ip administration against Murine ADJ/PC6 (sc) Plasmacytoma in mice; type: functional, organism-based; settings: Plasma
Method in brief: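 ADJ/PC6 plasmacytoma (or its cisplatin-resistant subline) was implanted sc as 1 mm3 fragments. On day 20 mice received a single ip injection of drug as a sonicated suspension in arachis oil, at halving doses. Ten days later tumors were dissected and weighed against controls. […] Therapeutic index is MTD/ED90, alongside LD50.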

CH1 [11] = assay: Resistant factor, determined between IC50 of resistant line to that of CHcisR cell line; type: functional, cell-based; settings: Homo sapiens; CH1cisR; method in brief: as §2
Mus musculus [12] = assay: Ability to inhibit Antitumor activity against PXN/109T/CC Human Ovarian Cracinoma xenograft in mice at dose 8 mg/kg by ip administration; type: functional, organism-based; design: dose 8 mg/kg
Method in brief: (§3)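 Human ovarian carcinoma xenografts were grown subcutaneously in female Balb C nude mice. Tumors were measured weekly until they doubled their starting volume. Growth delay is the difference in doubling time between treated and control tumors.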

Mus musculus [13] = assay: Ability to inhibit Antitumor activity against PXN/109T/C Human Ovarian Cracinoma xenograft in mice at dose 20 mg/kg by ip administration; type: functional, organism-based; design: dose 20 mg/kg; method in brief: as §3
Mus musculus [14] = assay: Ability to inhibit Antitumor activity against PXN/100 Human Ovarian Cracinoma xenograft in mice at dose 2 mg/kg by ip administration; type: functional, organism-based; design: dose 2 mg/kg; method in brief: as §3
Mus musculus [15] = assay: Ability to inhibit Antitumor activity against OVCAR-3 Human Ovarian Cracinoma xenograft in mice at dose 2 mg/kg by ip administration; type: functional, organism-based; design: dose 2 mg/kg; method in brief: as §3
Mus musculus [16] = assay: Ability to inhibit Antitumor activity against HX/110 Human Ovarian Cracinoma xenograft in mice at dose 2 mg/kg by ip administration; type: functional, organism-based; design: dose 2 mg/kg; method in brief: as §3
Mus musculus [17] = assay: Ability to inhibit Antitumor activity against PXN/100 Human Ovarian Cracinoma xenograft in mice at dose 4 mg/kg by ip administration; type: functional, organism-based; design: dose 4 mg/kg; method in brief: as §3
Mus musculus [18] = assay: Ability to inhibit Antitumor activity against PXN/109T/CC Human Ovarian Cracinoma xenograft in mice at dose 2 mg/kg by ip administration; type: functional, organism-based; design: dose 2 mg/kg; method in brief: as §3
Mus musculus [19] = assay: Ability to inhibit Antitumor activity against OVCAR-3 Human Ovarian Cracinoma xenograft in mice at dose 4 mg/kg by ip administration; type: functional, organism-based; design: dose 4 mg/kg; method in brief: as §3
Mus musculus [20] = assay: Ability to inhibit Antitumor activity against PXN/109T/C Human Ovarian Cracinoma xenograft in mice at dose 2 mg/kg by ip administration; type: functional, organism-based; design: dose 2 mg/kg; method in brief: as §3
Mus musculus [21] = assay: Ability to inhibit Antitumor activity against SKOV-3 Human Ovarian Cracinoma xenograft in mice at dose 4 mg/kg by ip administration; type: functional, organism-based; design: dose 4 mg/kg; method in brief: as §3

Substance | IC50 (CH1 [1]) | IC50 (41M [2]) | LD50 [3] | IC50 (A2780 [4]) | IC50 (41M [5]) | IC50 (SK-OV-3) | IC50 (CH1 [6]) | IC50 (A2780 [7]) | RF (A2780 [8]) | RF (41M [9]) | ED90 (Mus musculus [10]) [mg/kg] | RF (CH1 [11]) | also measured
trans-a-Ammine-b,d-dichloro-c,e-dihydrooxy-f-(Morphiline)-platinium (IV) [listing 1 of 2 here] | 17.3 µM | 54 µM | 82 mg/kg | 47 µM | 26 µM | 47 µM | 28.3 µM | 10.9 µM |  |  |  |  | 
trans-a-Ammine-b,d-dichloro-c,e-dihydrooxy-f-(Morphiline)-platinium (IV) [listing 2 of 2 here] |  |  |  |  |  |  |  |  | 4.3 | 2.1 | 94 | 1.6 | 
trans-a-Ammine-b,d-dichloro-c,e-dihydrooxy-f-(cyclopentylamine)-platinium (IV) [listing 1 of 2 here] | 1.1 µM | 1.3 µM | 15 mg/kg | 5.2 µM | 1.1 µM | 7 µM | 1.9 µM | 0.95 µM |  |  |  |  | 
trans-a-Ammine-b,d-dichloro-c,e-dihydrooxy-f-(cyclopentylamine)-platinium (IV) [listing 2 of 2 here] |  |  |  |  |  |  |  |  | 5.5 | 1.2 | 2.5 | 1.7 | 
trans-a-Ammine-b,d-dichloro-c,e-dihydrooxy-f-(ethylamine)-platinium (IV) |  |  |  |  |  |  |  |  | 5.9 | 1.4 |  | 1.4 | 
trans-a-Ammine-b,d-dichloro-c,e-dihydroxo-f-(1,1,3,3-tetramethyl butylamine)-platinium (IV) [listing 1 of 2 here] | 0.36 µM | 1 µM | 29 mg/kg | 2.2 µM | 0.48 µM | 1.8 µM | 0.55 µM | 0.4 µM |  |  |  |  | 
trans-a-Ammine-b,d-dichloro-c,e-dihydroxo-f-(1,1,3,3-tetramethyl butylamine)-platinium (IV) [listing 2 of 2 here] |  |  |  |  |  |  |  |  | 5.5 | 2.1 | 9.6 | 1.5 | 
trans-a-Ammine-b,d-dichloro-c,e-dihydroxo-f-(N-methylcyclohexylamine)-platinium (IV) [listing 1 of 2 here] | 1.3 µM | 1.6 µM | 29 mg/kg | 5 µM | 2.3 µM | 6.9 µM | 2.9 µM | 1.3 µM |  |  |  |  | 
trans-a-Ammine-b,d-dichloro-c,e-dihydroxo-f-(N-methylcyclohexylamine)-platinium (IV) [listing 2 of 2 here] |  |  |  |  |  |  |  |  | 3.7 | 0.7 | 9.4 | 2.2 | Growth delay (Mus musculus [12]): 1.1 days
trans-a-Ammine-b,d-dichloro-c,e-dihydroxo-f-(exo-2-aminonorbornane)-platinium (IV) [listing 1 of 2 here] | 1.4 µM | 1.5 µM | 17.5 mg/kg | 3 µM | 1.4 µM | 4.4 µM | 1.7 µM | 0.25 µM |  |  |  |  | 
trans-a-Ammine-b,d-dichloro-c,e-dihydroxo-f-(exo-2-aminonorbornane)-platinium (IV) [listing 2 of 2 here] |  |  |  |  |  |  |  |  | 12 | 1 | 4.9 | 1.2 | 
trans-a-Ammine-b,d-dichloro-c,e-dihydroxo-f-(quinuclidine)-platinium (IV) |  |  |  |  |  |  |  |  | 5 | 0.7 |  | 1.4 | 
trans-a-Ammine-b,d-dichloro-c,e-dihydroxy-f-(benzylamine)-platinium (IV) [listing 1 of 2 here] | 1.1 µM | 1.3 µM | 71 mg/kg | 4.2 µM | 1.3 µM | 8.2 µM | 1.9 µM | 1.1 µM |  |  |  |  | 
trans-a-Ammine-b,d-dichloro-c,e-dihydroxy-f-(benzylamine)-platinium (IV) [listing 2 of 2 here] |  |  |  |  |  |  |  |  | 4 | 1 | 22 | 1.7 | Growth delay (Mus musculus [13]): 8.3 days
trans-a-Ammine-b,d-dichloro-c,e-dihydroxy-f-(diethylamine)-platinium (IV) |  |  |  |  |  |  |  |  | 6.2 | 0.4 |  | 1.4 | 
trans-a-ammine-b,d-dichloro-f-(2-propylamine)-c,e-dihydroxoplatinium (IV) | 2.4 µM and 1.4 µM | 4.6 µM and 9.2 µM | 18 mg/kg and 35 mg/kg | 4.7 µM and 7.2 µM | 3.2 µM and 3.9 µM | 9.2 µM and 30.5 µM | 5.5 µM and 4.9 µM | 0.54 µM and 0.99 µM |  |  |  |  | 
trans-a-ammine-b,d-dichloro-f-(cyclohexylamine)-c,e-bis-(ethylcarbamato)platinium (IV) |  |  |  |  |  |  |  |  | 3.3 | 0.7 | 185 | 1.2 | 
trans-a-ammine-b,d-dichloro-f-(cyclohexylamine)-c,e-dihydroxoplatinium (IV) |  |  |  |  |  |  |  |  |  |  |  |  | Growth delay (Mus musculus [14]): 23.9 days; Growth delay (Mus musculus [15]): 12 days; Growth delay (Mus musculus [16]): 25.5 days; Growth delay (Mus musculus [17]): 63.7 days; Growth delay (Mus musculus [18]): 5.4 days; Growth delay (Mus musculus [19]): 16.8 days; Growth delay (Mus musculus [20]): 17 days; Growth delay (Mus musculus [21]): 7 days

From ChEMBL document CHEMBL1128497, “Synthesis and in vitro and in vivo antitumor activity of a series of trans platinum antitumor complexes” (J Med Chem, 1995)
